Experimental data: ChEMBL document CHEMBL1136626, “Discovery of novel and selective IKK-beta serine-threonine protein kinase inhibitors. Part 1” (Bioorg Med Chem Lett, 2003)
Blank lines part the entries; values can stand above or below the molecule they belong to.

What was measured:
A549 = assay: In vitro concentration required to inhibit the TNF-alpha-induced RANTES production in A549 human lung epithelium cell line; type: functional, cell-based
Procedure, shortened: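 A549 human lung epithelial cells grown in D-MEM with 10% FCS, penicillin/streptomycin and 2 mM glutamine. Cells (4×10⁴/well) pretreated 1 h with compound or vehicle (0.1% DMSO), then stimulated with 100 ng/mL TNF-α for 24 h. RANTES in supernatants measured by quantitative sandwich fluorescent immunoassay.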

[1] = target: T1, Inhibitor of nuclear factor kappa-B kinase subunit beta (Homo sapiens, UniProt O14920); assay: In vitro inhibitory concentration required against recombinant human IkB kinase beta (IKK-beta)
T1 sequence (O14920 whole entry): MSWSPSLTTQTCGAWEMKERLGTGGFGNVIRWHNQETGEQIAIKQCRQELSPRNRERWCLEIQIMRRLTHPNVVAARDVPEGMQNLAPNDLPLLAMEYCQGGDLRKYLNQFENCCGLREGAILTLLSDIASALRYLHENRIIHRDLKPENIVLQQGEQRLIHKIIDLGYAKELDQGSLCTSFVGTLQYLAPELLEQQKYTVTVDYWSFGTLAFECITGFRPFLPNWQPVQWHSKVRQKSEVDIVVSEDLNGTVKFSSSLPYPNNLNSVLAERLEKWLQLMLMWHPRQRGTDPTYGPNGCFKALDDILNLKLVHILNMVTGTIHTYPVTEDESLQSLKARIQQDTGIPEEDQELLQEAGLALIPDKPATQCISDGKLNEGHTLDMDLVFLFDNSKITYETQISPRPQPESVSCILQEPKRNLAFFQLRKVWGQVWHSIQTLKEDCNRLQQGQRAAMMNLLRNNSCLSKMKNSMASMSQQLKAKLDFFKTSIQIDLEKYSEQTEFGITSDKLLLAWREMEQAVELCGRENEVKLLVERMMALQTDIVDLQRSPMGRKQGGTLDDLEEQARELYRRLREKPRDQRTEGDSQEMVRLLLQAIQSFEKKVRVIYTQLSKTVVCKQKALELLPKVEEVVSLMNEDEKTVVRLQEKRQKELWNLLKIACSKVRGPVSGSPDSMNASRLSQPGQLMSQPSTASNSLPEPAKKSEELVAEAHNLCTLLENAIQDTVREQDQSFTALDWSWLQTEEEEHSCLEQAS
Procedure, shortened: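 Recombinant His-tagged human IKK-β from baculovirus-infected insect cells, final […], with biotinylated GST-IκBα(1-54) substrate (final 0.2) in Tris-HCl pH 7.6 buffer with MgCl₂, DTT, Na₃VO₄ and BSA; DMSO final 0.25%. Started with ATP plus [γ-³³P]ATP, 2 h at rt, stopped with EDTA. Substrate captured on streptavidin plates, washed, counted by scintillation.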

HEK293 = assay: In vitro inhibition of NF-kappaB-Luciferase in HEK293 cell line; type: functional, cell-based; conditions: Homo sapiens
[2] = target: T2, Inhibitor of nuclear factor kappa-B kinase subunit alpha (Homo sapiens, UniProt O15111); assay: Inhibition of human IKK-alpha
T2 sequence (O15111 whole entry): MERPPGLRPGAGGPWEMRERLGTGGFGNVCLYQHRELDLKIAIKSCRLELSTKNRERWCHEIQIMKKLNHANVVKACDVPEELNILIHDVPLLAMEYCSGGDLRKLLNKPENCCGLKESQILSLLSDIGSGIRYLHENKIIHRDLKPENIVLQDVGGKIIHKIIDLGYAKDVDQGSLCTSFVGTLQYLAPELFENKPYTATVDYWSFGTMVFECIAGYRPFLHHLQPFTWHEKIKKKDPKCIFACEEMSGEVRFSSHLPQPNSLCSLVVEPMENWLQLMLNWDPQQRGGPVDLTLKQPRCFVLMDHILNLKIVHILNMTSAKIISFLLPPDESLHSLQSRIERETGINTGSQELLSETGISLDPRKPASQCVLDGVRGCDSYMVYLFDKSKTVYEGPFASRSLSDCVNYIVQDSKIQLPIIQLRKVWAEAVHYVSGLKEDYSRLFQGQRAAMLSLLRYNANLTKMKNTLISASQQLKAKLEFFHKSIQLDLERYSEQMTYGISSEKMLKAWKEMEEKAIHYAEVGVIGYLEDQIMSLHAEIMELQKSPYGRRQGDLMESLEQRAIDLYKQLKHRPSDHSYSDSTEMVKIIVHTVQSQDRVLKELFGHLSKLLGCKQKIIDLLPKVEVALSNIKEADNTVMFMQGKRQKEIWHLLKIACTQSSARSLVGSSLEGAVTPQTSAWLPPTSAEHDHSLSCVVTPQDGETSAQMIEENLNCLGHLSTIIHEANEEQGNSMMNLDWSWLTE

Jurkat = assay: In vitro inhibition of anti-CD3/anti-CD28-I induced IL-2 release in Jurkat T-cells; type: functional, cell-based; conditions: Homo sapiens
Mus musculus [3] = assay: In vivo LPS-induced TNF-alpha production in mice after ip administration (30 min pretreatment); type: functional
Procedure, shortened: (§1)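 Eight-week-old female BALB/c mice given 200 (per mouse) LPS ip in saline. Compound dosed ip 30 min before LPS, or po in 10% cremophor/saline 60 min before. Blood taken under pentobarbital anaesthesia 90 min after LPS. Plasma TNFα measured by ELISA; mean of 5 mice per group used to calculate percent reduction versus LPS controls; ED₅₀ reported.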

Mus musculus [4] = assay: In vivo LPS-induced TNF-alpha production in mice after oral administration (60 min pretreatment); type: functional; procedure, shortened: as §1
Mus musculus [5] = species: Mus musculus; assay: In vitro inhibition of IgE in mouse B-cells; type: functional, cell-based
[6] = target: Tyrosine-protein kinase SYK (Homo sapiens, UniProt P43405); assay: Inhibition of human Syk
[7] = target: T3, Dual specificity mitogen-activated protein kinase kinase 4 (Homo sapiens, UniProt P45985); assay: Inhibition of human mitogen-activated protein kinase kinase 4 (MKK4)
T3 sequence (P45985 whole entry): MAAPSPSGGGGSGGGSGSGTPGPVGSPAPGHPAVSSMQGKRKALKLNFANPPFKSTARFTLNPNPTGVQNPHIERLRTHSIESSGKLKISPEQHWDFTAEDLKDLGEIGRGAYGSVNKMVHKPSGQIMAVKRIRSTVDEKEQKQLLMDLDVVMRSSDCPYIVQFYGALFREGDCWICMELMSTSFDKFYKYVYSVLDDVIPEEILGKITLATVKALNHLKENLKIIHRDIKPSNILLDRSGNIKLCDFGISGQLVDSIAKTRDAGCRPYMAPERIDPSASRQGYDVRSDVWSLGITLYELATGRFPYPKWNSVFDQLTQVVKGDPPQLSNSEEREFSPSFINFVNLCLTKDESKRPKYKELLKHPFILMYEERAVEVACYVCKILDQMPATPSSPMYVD

PBMC = assay: In vitro inhibition TNF-alpha release in human Peripheral blood mononuclear cells (PBMC); type: functional, cell-based
[8] = target: T2, Inhibitor of nuclear factor kappa-B kinase subunit alpha; assay: Inhibition of human IKK-alpha kinase

Compound: N#Cc1c(-c2cccc(NC(=O)CCCC(=O)O)c2)cc(-c2ccccc2O)nc1N
IC50 (A549): > 50 µM
IC50 [1]: 1.4 µM

Compound: COc1ccccc1-c1cc(-c2cccc(NC(=O)C(O)CCC(=O)O)c2)c(C#N)c(N)n1 (stereo not drawn)
IC50 (A549): > 50 µM
IC50 [1]: > 20 µM

Compound: N#Cc1c(-c2ccc(NC(=O)CCCC(=O)O)cc2)cc(-c2ccccc2O)nc1N
IC50 (A549): > 50 µM
IC50 [1]: 0.5 µM

Compound: N#Cc1c(-c2ccc(C(=O)NCCN3CCCCC3)cc2)cc(-c2ccccc2O)nc1N
IC50 (A549): > 50 µM
IC50 [1]: 0.6 µM

Compound: N#Cc1c(-c2ccc(NC(=O)CCN3CCCCC3)cc2)cc(-c2ccccc2O)nc1N
IC50 (A549): > 50 µM
IC50 [1]: 1 µM

Compound: Cc1c(-c2ccccc2O)nc(N)c(C#N)c1-c1cccc(NC(=O)C(O)CCC(=O)O)c1 (stereo not drawn)
IC50 (A549): > 50 µM
IC50 [1]: > 20 µM

Compound: Cc1cccc(O)c1-c1cc(-c2cccc(NC(=O)C(O)CCC(=O)O)c2)c(C#N)c(N)n1 (stereo not drawn)
IC50 (A549): > 50 µM
IC50 [1]: > 20 µM

Compound: COc1cccc(O)c1-c1cc(-c2cccc(NC(=O)C(O)CCC(=O)O)c2)c(C#N)c(N)n1 (stereo not drawn)
IC50 (A549): > 50 µM
IC50 [1]: 2 µM

Compound: COc1ccc(O)c(-c2cc(-c3cccc(NC(=O)C(O)CCC(=O)O)c3)c(C#N)c(N)n2)c1 (stereo not drawn)
IC50 (A549): > 50 µM
IC50 [1]: 5.3 µM

Compound: COCC(=O)Nc1cccc(-c2cc(-c3ccccc3O)nc(N)c2C#N)c1
IC50 (A549): > 50 µM
IC50 [1]: 1.4 µM

Compound: N#Cc1c(-c2cccc(NC(=O)C(O)CCC(=O)O)c2)cc(-c2cc(Cl)ccc2O)nc1N (stereo not drawn)
IC50 (A549): > 50 µM
IC50 [1]: 5.5 µM

The next lines start with results.

IC50 (A549): > 50 µM
IC50 [1]: 20 µM
Compound: N#Cc1c(-c2cccc(N)c2)cc(-c2ccccc2O)nc1N

IC50 (A549): 15 µM
IC50 [1]: 0.6 µM
Compound: N#Cc1c(-c2cccc(NC(=O)C(N)CC(=O)O)c2)cc(-c2ccccc2O)nc1N (stereo not drawn)

IC50 (A549): 8 µM
IC50 [2]: > 20 µM
IC50 [1]: 1.5 µM
IC50 (Jurkat): 15 µM
IC50 (Mus musculus [5]): 0.35 µM
IC50 [6]: > 20 µM
IC50 [7]: > 20 µM
Compound: N#Cc1c(-c2cccc(NC(=O)C3CCC(=O)O3)c2)cc(-c2ccccc2O)nc1N (stereo not drawn)
IC50 (HEK293): 8 µM
ED50 (Mus musculus [3]): 10 mg/kg
ED50 (Mus musculus [4]): > 30 mg/kg
IC50 (PBMC): 10 µM

IC50 (A549): 7 µM
IC50 [1]: 0.6 µM
IC50 [8]: 20 µM
IC50 [6]: > 20 µM
IC50 [7]: > 20 µM
Compound: N#Cc1c(-c2cccc(NC(=O)CCN3CCCCC3)c2)cc(-c2ccccc2O)nc1N
ED50 (Mus musculus [3]): < 0.03 mg/kg
ED50 (Mus musculus [4]): 2 mg/kg

IC50 (A549): 15 µM
IC50 [1]: 1.8 µM
Compound: N#Cc1c(-c2cccc(C(=O)NCCN3CCCCC3)c2)cc(-c2ccccc2O)nc1N

IC50 (A549): 15 µM
IC50 [1]: 3 µM
Compound: N#Cc1c(-c2cccc(NC(=O)CN3CCCCC3)c2)cc(-c2ccccc2O)nc1N
